Experiments:
[1] = molecular target: T1, Acetylcholinesterase (Rattus norvegicus) (UniProt P37136); assay: (§1) Inhibition of AChE in Wistar rat brain homogenate using acetylthiocholine iodide as substrate after 0.5 hrs by Ellman's method; format: tissue-based
T1 sequence (whole entry): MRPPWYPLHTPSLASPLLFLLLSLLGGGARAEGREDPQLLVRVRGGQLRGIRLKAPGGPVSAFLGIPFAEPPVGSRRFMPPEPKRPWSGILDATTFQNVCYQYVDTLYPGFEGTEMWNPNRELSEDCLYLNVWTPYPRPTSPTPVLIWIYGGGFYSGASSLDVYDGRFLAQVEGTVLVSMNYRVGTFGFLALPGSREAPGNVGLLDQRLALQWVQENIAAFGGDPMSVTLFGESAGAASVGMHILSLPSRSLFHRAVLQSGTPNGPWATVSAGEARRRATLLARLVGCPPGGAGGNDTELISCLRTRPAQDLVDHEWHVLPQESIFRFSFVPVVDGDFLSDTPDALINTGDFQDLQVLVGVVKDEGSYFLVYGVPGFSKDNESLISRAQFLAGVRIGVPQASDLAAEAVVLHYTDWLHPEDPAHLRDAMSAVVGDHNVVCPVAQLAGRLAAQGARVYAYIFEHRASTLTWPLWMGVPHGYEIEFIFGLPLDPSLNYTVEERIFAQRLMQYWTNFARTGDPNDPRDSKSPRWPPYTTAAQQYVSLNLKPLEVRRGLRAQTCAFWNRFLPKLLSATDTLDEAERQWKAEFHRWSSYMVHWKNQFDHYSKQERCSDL
How it was run: (§2)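 Male Wistar ST rats (8–10 weeks old). Inhibitor is preincubated with homogenate (3:10 v/v) for 0.5 h at 37 °C. Ellman assay in 0.1 M phosphate with DTNB (10 mM stock) and acetylthiocholine (75 mM stock). A412 is recorded for 2 min at 25 °C, and the last-minute change gives activity. Four dose-response curves.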

Acetylcholinesterase = molecular target: T2, Acetylcholinesterase (Rattus norvegicus, UniProt P37136); assay: as §1; format: tissue-based; how it was run: as §2
T2 sequence (P37136 whole entry): T1 sequence (whole entry)

[2] = molecular target: Butyrylcholinesterase (Rattus norvegicus) (UniProt Q9JKC1); assay: (§3) Inhibition of BuChE in Wistar rat plasma using acetylthiocholine iodide as substrate after 0.5 hrs by Ellman's method
Sequence of Butyrylcholinesterase (Rattus norvegicus) (Q9JKC1 as listed by the source): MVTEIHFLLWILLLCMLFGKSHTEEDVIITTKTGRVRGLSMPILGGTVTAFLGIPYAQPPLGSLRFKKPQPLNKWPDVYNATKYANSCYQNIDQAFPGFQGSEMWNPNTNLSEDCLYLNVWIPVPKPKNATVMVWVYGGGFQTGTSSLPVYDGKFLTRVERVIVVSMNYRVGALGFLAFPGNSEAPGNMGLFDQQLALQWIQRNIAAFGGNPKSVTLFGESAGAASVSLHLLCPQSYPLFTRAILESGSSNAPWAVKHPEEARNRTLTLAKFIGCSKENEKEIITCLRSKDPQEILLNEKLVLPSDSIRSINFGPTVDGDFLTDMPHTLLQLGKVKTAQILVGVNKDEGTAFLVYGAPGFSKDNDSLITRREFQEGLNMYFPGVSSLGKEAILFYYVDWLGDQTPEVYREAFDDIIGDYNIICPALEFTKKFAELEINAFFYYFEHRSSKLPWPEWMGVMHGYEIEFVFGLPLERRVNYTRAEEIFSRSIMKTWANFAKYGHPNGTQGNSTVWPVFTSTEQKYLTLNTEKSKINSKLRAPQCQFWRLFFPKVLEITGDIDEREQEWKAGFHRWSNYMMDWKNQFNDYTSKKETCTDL

Butyrylcholinesterase = Butyrylcholinesterase (Rattus norvegicus, UniProt Q9JKC1); assay: as §3
Sequence of Butyrylcholinesterase (Q9JKC1 whole entry): as the sequence (Q9JKC1 as listed by the source) above

Rattus norvegicus = species: Rattus norvegicus; assay: Selectivity ratio of IC50 for BuChE in Wistar rat plasma to IC50 for AChE in Wistar rat brain homogenate; format: tissue-based

C=CCC12CCN(C)C1N(C)c1ccc(OC(=O)Nc3ccc(Br)cc3)cc12 (racemic)
inhibition [1]: Dose-dependent effect | IC50 (Acetylcholinesterase): > 10 µM | inhibition [2]: Dose-dependent effect | IC50 (Butyrylcholinesterase): > 10 µM

C=CCC12CCN(C)C1N(C)c1ccc(OC(=O)Nc3ccc(F)cc3)cc12 (racemic)
inhibition [1]: Dose-dependent effect | IC50 (Acetylcholinesterase): 4.36 µM | inhibition [2]: Dose-dependent effect | IC50 (Butyrylcholinesterase): > 100 µM | Ratio IC50 (Rattus norvegicus): > 23

CCC12CCN(C)C1N(C)c1ccc(OC(=O)Nc3ccccc3)cc12 (racemic)
inhibition [1]: Dose-dependent effect | IC50 (Acetylcholinesterase): 0.397 µM | inhibition [2]: Dose-dependent effect | IC50 (Butyrylcholinesterase): 30 µM | Ratio IC50 (Rattus norvegicus): 76

CCCC12CCN(C)C1N(C)c1ccc(OC(=O)Nc3ccccc3)cc12 (racemic)
inhibition [1]: Dose-dependent effect | IC50 (Acetylcholinesterase): 3.66 µM | inhibition [2]: Dose-dependent effect | IC50 (Butyrylcholinesterase): > 100 µM | Ratio IC50 (Rattus norvegicus): > 27

CNC(=O)Oc1ccc2c(c1)[C@]1(C)CCN(C)[C@@H]1N2C [PHYSOSTIGMINE]
inhibition [1]: Dose-dependent effect | inhibition [2]: Dose-dependent effect | IC50 (Butyrylcholinesterase): 0.0584 µM

CC[C@]12CCN(C)[C@@H]1N(C)c1ccc(OC(=O)Nc3ccccc3)cc12
inhibition [1]: Dose-dependent effect | IC50 (Acetylcholinesterase): 0.373 µM | inhibition [2]: Dose-dependent effect | IC50 (Butyrylcholinesterase): 36.2 µM | Ratio IC50 (Rattus norvegicus): 97

C=CCC12CCN(C)C1N(C)c1ccc(OC(=O)Nc3ccccc3F)cc12 (racemic)
inhibition [1]: Dose-dependent effect | IC50 (Acetylcholinesterase): 3.55 µM | inhibition [2]: Dose-dependent effect | IC50 (Butyrylcholinesterase): 87.3 µM | Ratio IC50 (Rattus norvegicus): 25

C=CCC12CCN(C)C1N(C)c1ccc(OC(=O)Nc3ccccc3)cc12 (racemic)
inhibition [1]: Dose-dependent effect | IC50 (Acetylcholinesterase): 3.77 µM | inhibition [2]: Dose-dependent effect | IC50 (Butyrylcholinesterase): > 100 µM | Ratio IC50 (Rattus norvegicus): > 27

C=C[C@@]12CCN(C)[C@@H]1N(C)c1ccc(OC(=O)Nc3ccccc3)cc12
inhibition [1]: Dose-dependent effect | IC50 (Acetylcholinesterase): 0.644 µM | inhibition [2]: Dose-dependent effect | IC50 (Butyrylcholinesterase): 41.9 µM | Ratio IC50 (Rattus norvegicus): 65

CN1CC[C@@]2(C)c3cc(OC(=O)Nc4ccccc4)ccc3N(C)C12 (stereo partly specified)
inhibition [1]: Dose-dependent effect | IC50 (Acetylcholinesterase): 0.0283 µM | inhibition [2]: Dose-dependent effect | IC50 (Butyrylcholinesterase): 30 µM | Ratio IC50 (Rattus norvegicus): 1100

C=CC[C@]12CCN(C)[C@@H]1N(C)c1ccc(OC(=O)Nc3ccccc3)cc12
inhibition [1]: Dose-dependent effect | IC50 (Acetylcholinesterase): 1.26 µM | inhibition [2]: Dose-dependent effect | IC50 (Butyrylcholinesterase): > 100 µM | Ratio IC50 (Rattus norvegicus): > 79

C=CCC12CC(=O)N(C)C1N(C)c1ccc(OC(=O)Nc3ccccc3)cc12 (racemic)
inhibition [1]: Dose-dependent effect | IC50 (Acetylcholinesterase): 4.73 µM | inhibition [2]: Dose-dependent effect | IC50 (Butyrylcholinesterase): 65.3 µM | Ratio IC50 (Rattus norvegicus): 14

CCC(C)(C)[C@@]12CCN(C)[C@@H]1N(C)c1ccc(OC(=O)Nc3ccccc3)cc12
inhibition [1]: Dose-dependent effect | IC50 (Acetylcholinesterase): 9.5 µM | inhibition [2]: Dose-dependent effect | IC50 (Butyrylcholinesterase): > 100 µM | Ratio IC50 (Rattus norvegicus): > 11

C=CC12CCN(C)C1N(C)c1ccc(OC(=O)Nc3ccccc3)cc12 (racemic)
inhibition [1]: Dose-dependent effect | IC50 (Acetylcholinesterase): 0.749 µM | inhibition [2]: Dose-dependent effect | IC50 (Butyrylcholinesterase): > 30 µM | Ratio IC50 (Rattus norvegicus): > 40

CCC(C)(C)C12CCN(C)C1N(C)c1ccc(OC(=O)Nc3ccccc3)cc12 (racemic)
inhibition [1]: Dose-dependent effect | IC50 (Acetylcholinesterase): 18.4 µM | inhibition [2]: Dose-dependent effect | IC50 (Butyrylcholinesterase): > 100 µM | Ratio IC50 (Rattus norvegicus): > 5.4

C=CCC12CCN(C)C1N(C)c1ccc(OC(=O)Nc3ccc(C(C)C)cc3)cc12 (racemic)
inhibition [1]: Dose-dependent effect | IC50 (Acetylcholinesterase): > 10 µM | inhibition [2]: Dose-dependent effect | IC50 (Butyrylcholinesterase): > 10 µM
